One data set deals with A549. The data set is described as follows: MTS cytotoxicity assay, 72 h, A549. The conditions noted are these: read-out: IC50 A549. It counts as cell-based, human. An outline of the steps: (§1)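 Human lines were kept at 37 °C, 5% CO2 in recommended medium plus 10% FCS, penicillin–streptomycin, 2 mM glutamine, 1 mM bicarbonate, 1 mM pyruvate and 20 mM HEPES, and were mycoplasma-tested biweekly. Cells were exposed to test compound for 72 h on a robotic screening platform, then read by MTS. DMSO-treated cells were the negative control. IC50 came from dose–response curves, mean of ≥6 replicates.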
A general note: Formazan colour is commonly taken as a measure of viable cells.

Another data set relates to HCT116. Kind of data set: MTS cytotoxicity assay, 72 h, HCT116. It is filed as cell-based, human. The conditions noted are these: read-out: IC50 HCT116. Put shortly: as §1
Another data set has as its system HCT116-p53. Kind of data set: MTS cytotoxicity assay, 72 h, HCT116-p53. It is filed as cell-based, human. Put shortly: as §1
A further data set concerns U2OS. Kind of data set: MTS cytotoxicity assay, 72 h, U2OS. It is filed as cell-based, human. Put shortly:
as §1

The subject of the next data set is RAMOS. The data set is described as follows: MTS cytotoxicity assay, 72 h, RAMOS. It counts as cell-based, human. An outline of the steps:
as §1

A further data set has as its system K562. The data set is described as follows: MTS cytotoxicity assay, 72 h, K562. It is filed as cell-based, human. The conditions noted are these: read-out: IC50 K562. An outline of the steps:
as §1

Another data set concerns Jurkat. The data set is described as follows: MTS cytotoxicity assay, 72 h, Jurkat. It counts as cell-based, human. Put shortly:
as §1

The test system of another data set is CCRF-CEM. The data set is described as follows: MTS cytotoxicity assay, 72 h, CCRF-CEM. It counts as cell-based, human. Put shortly:
as §1

In another data set the test system is BJ. The data set is described as follows: MTS cytotoxicity assay, 72 h, BJ fibroblasts. It counts as cell-based, human. Put shortly: as §1
The next data set has as its system MRC-5. The data set is described as follows: MTS cytotoxicity assay, 72 h, MRC-5 fibroblasts. It is filed as cell-based, human. The conditions noted are these: read-out: IC50 MRC-5. Put shortly:
as §1

A further data set has as its target Recombinant BTK (Homo sapiens, UniProt Q06187). The data set is described as follows: In vitro biochemical kinase assay.
A further data set deals with T1, Recombinant ITK (Homo sapiens, UniProt Q08881).
T1 sequence (Q08881 1-620): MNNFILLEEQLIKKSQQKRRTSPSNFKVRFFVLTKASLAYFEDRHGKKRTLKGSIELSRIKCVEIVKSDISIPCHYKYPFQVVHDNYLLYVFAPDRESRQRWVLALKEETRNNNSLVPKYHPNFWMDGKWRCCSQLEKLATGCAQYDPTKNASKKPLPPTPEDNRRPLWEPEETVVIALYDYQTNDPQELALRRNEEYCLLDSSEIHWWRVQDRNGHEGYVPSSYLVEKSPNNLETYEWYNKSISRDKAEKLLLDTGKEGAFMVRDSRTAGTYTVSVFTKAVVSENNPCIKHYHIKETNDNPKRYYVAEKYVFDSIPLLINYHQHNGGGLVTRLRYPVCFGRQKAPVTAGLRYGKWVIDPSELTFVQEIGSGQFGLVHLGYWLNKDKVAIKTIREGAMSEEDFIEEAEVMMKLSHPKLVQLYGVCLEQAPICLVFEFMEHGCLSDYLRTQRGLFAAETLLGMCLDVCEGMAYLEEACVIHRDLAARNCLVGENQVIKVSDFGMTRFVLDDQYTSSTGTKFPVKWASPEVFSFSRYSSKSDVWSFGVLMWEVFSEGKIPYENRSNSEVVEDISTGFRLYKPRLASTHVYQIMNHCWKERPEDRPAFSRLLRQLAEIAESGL
The data set is described as follows: In vitro biochemical kinase assay.

The test system of another data set is p-ITK (Tyr551/Tyr511). Kind of data set: Western blot of ITK phosphorylation in PHA-stimulated Jurkat cells. It counts as cell-based, human. Put shortly: (§2)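 Jurkat cells at 0.5 × 10^6 per mL were stimulated with PHA 5 µg per mL in RPMI/10% FCS for 15 min, then given test compound at 10, 2.25 or 0.62 µM for 24 h. Controls were 0.1% DMSO and unstimulated cells. RIPA lysates (30 µg) were run on 10% SDS-PAGE and probed for p-ITK/BTK (Tyr551/Tyr511), ITK, p-ERK1/2 (Thr202/Tyr204), ERK1/2 and GAPDH using fluorescent secondaries. Phospho/total ratios were normalised to GAPDH.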
(In general: A western blot detects proteins with antibodies after separation by electrophoresis.)

A further data set concerns p-ERK1/2 (Thr202/Tyr204). The data set is described as follows: Western blot of ERK1/2 phosphorylation in PHA-stimulated Jurkat cells. It counts as cell-based, human. An outline of the steps:
as §2

Data set [1] in a line: MTS cytotoxicity assay, statements over groups of cell lines of the panel. It is filed as cell-based, human. The conditions noted are these: human. An outline of the steps: as §1
Data set [2] concerns panel of human cell lines. The data set is described as above. It counts as cell-based. The conditions noted are these: stated together in the text. An outline of the steps: as §1
Another data set deals with malignant T-cell lines. The conditions noted are these: cited from earlier work.
The mark [3] stands for this setting: ITK/BTK null, MTS, 72 h, mean of ≥6 replicates.
[4] abbreviates: Homo sapiens, read-out: IC50 HCT116-p53.
[5] abbreviates: Homo sapiens, U2OS, read-out: IC50 U2OS.
The mark [6] stands for this setting: Homo sapiens, Ramos, read-out: IC50 RAMOS.
The mark [7] stands for this setting: Homo sapiens, Jurkat, read-out: IC50 Jurkat.
[8] abbreviates: Homo sapiens, CCRF-CEM, read-out: IC50 CCRF-CEM.
Setting [9] is: Homo sapiens, BJ, read-out: IC50 BJ.
The mark [10] stands for this setting: BJ and MRC-5 non-cancerous fibroblast cell lines.

Entries after “also recorded” stand apart in the source; their conditions may differ. Where two headings read alike, the source gives them in different places. Some results are limits rather than exact numbers.

Sequence of Recombinant BTK (Q06187 whole entry): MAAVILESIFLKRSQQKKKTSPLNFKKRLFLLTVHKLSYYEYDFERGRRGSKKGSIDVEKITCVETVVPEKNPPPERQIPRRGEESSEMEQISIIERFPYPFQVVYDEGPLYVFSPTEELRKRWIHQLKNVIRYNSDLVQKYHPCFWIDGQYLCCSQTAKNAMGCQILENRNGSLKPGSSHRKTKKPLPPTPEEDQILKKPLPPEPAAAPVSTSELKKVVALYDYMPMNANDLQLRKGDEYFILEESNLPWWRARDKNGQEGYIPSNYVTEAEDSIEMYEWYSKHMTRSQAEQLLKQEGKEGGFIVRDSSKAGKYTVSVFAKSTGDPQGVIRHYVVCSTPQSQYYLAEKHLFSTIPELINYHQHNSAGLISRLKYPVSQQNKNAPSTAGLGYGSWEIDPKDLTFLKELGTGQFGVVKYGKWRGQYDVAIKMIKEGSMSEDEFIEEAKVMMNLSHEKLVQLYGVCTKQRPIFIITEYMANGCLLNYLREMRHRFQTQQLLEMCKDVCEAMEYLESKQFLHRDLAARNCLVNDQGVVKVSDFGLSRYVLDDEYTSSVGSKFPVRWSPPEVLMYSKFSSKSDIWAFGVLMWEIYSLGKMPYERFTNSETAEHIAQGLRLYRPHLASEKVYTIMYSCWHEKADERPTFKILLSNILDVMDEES

Take “1-(6-(3,5-difluorophenyl)-3-oxo-2,3-dihydropyridazin-4-yl)-N-(furan-2-ylmethyl)azetidine-3-carboxamide [Compound 22]”: the IC50 with A549 (setting [3]) is > 50 µM; in the data set on HCT116 (setting [3]) it was 40.3 µM; in the data set on HCT116-p53 (read-out: IC50 HCT116-p53, ITK/BTK null, MTS, mean of ≥6 replicates), 41.2 µM; with U2OS (read-out: IC50 U2OS, ITK/BTK null, MTS, mean of ≥6 replicates), 36.2 µM; in the data set with RAMOS (read-out: IC50 RAMOS, BTK positive, MTS, mean of ≥6 replicates) it was 22.3 µM; with K562 (BTK positive, MTS, 72 h, mean of ≥6 replicates), 21.4 µM. For the same compound, the IC50 in the data set with Jurkat (read-out: IC50 Jurkat, ITK positive, MTS, mean of ≥6 replicates) was 11.2 µM; with CCRF-CEM (read-out: IC50 CCRF-CEM, ITK positive, MTS, mean of ≥6 replicates), 18.5 µM; in the data set on BJ (read-out: IC50 BJ, Non-cancer fibroblasts, MTS, mean of ≥6 replicates) it was > 50 µM; in the data set on MRC-5 (Non-cancer fibroblasts, MTS, 72 h, mean of ≥6 replicates), > 50 µM; on Recombinant BTK (read-out: IC50 BTK activity, ADP-Glo, 0–10 µM range) it was > 10 µM. On Recombinant BTK (ADP-Glo, 0–10 µM range), the “BTK inhibition (in words)” value is recorded as “partial BTK inhibition; also recorded: partial activity against BTK”. Besides, on Recombinant BTK (at 10 µM), the “maximal inhibition of BTK” value is on record as ≤ 50%.
Regarding `C=CC(=O)N1CCC[C@@H](n2nc(-c3ccc(Oc4ccccc4)cc3)c3c(N)ncnc32)C1` [ibrutinib, reference compound], the “inhibition of ITK activity (assay validation)” value on Recombinant ITK (ibrutinib 100 µM, vs. DMSO control) is “significant inhibition”.
With `O=C(Nc1ccccc1)C1CN(c2cc(-c3cccc(F)c3)n[nH]c2=O)C1` [Compound 9, 1-(6-(3-fluorophenyl)-3-oxo-2,3-dihydropyridazin-4-yl)-N-phenylazetidine-3-carboxamide], the IC50 in the data set with A549 (Homo sapiens, A549, 72 h) is > 50 µM; with HCT116 (Homo sapiens, HCT-116, 72 h), > 50 µM; in the data set with HCT116-p53 (setting [4]), > 50 µM; with U2OS (setting [5]) it was > 50 µM; in the data set on RAMOS (setting [6]), 9.58 µM; with K562 (Homo sapiens, K562, 72 h), > 50 µM. Further, the IC50 with Jurkat (setting [7]) was 37.6 µM; in the data set on CCRF-CEM (setting [8]), 19.5 µM; with BJ (setting [9]) it was > 50 µM; in the data set with MRC-5 (Homo sapiens, MRC5, 72 h) it was 43.2 µM; at Recombinant ITK, 0.87 µM. Also, the “BTK inhibition (in words)” value at Recombinant BTK (ADP-Glo, 0–10 µM range) was “no measurable BTK inhibition; also recorded: no BTK inhibitory effect was observed; also recorded: absence of BTK activity”. The “total ITK level” value in the data set with p-ITK (Tyr551/Tyr511) (PHA-stimulated Jurkat cells, 10 µM, 24 h) is “modest reduction”. Further, the “p-ITK (Tyr551/Tyr511) level” value in the data set on p-ITK (Tyr551/Tyr511) (PHA-stimulated Jurkat cells, 10, 2.25, 0.62 µM for 24 h) is recorded as “reduced phosphorylation; also recorded: concentration-dependent decrease; also recorded: concentration-dependent significant reduction”. The “p-ITK/ITK ratio (densitometry)” value with p-ITK (Tyr551/Tyr511) (all concentrations tested, normalized to GAPDH) was “significant reduction”. Besides, in the data set with p-ERK1/2 (Thr202/Tyr204) (PHA-stimulated Jurkat cells, 10 µM (highest concentration), 24 h), the “p-ERK1/2 (Thr202/Tyr204) level” value is on record as “reduced phosphorylation; also recorded: significant decrease”. Further, the “p-ERK/ERK ratio (densitometry)” value in the data set on p-ERK1/2 (Thr202/Tyr204) (highest tested concentration, normalized to GAPDH) is recorded as “significant decrease”. In data set [1] (setting [10]), the IC50 at 72 h was > 50 µM. Besides, the “IC50 / cytotoxicity in non-ITK/BTK (ITK-null) cancer lines” value in [2] (A549, HCT116, HCT116-p53, U2OS) was “inactive”. Also, the “IC50 / cytotoxicity in fibroblast cells” value in data set [2] (non-cancerous fibroblasts (BJ, MRC-5)) is “inactive”.
As for `COc1cc(C)c(Sc2cnc(NC(=O)c3ccc(CNC(C)C(C)(C)C)cc3)s2)cc1C(=O)N1CCN(C(C)=O)CC1` (centres unmarked) [BMS-509744], the “effect in malignant T-cell lines” value with malignant T-cell lines was “induced pro-apoptotic signaling and G2/M cell cycle arrest”.
Consider `O=C(c1ccc(F)cc1)C1CN(c2cc(-c3ccncc3)n[nH]c2=O)C1` [Compound 52, 4-(3-(4-fluorobenzoyl)azetidin-1-yl)-6-(pyridin-4-yl)pyridazin-3(2H)-one], for which the IC50 in the data set on A549 (Homo sapiens, A549, 72 h) is > 50 µM; in the data set on HCT116 (Homo sapiens, HCT-116, 72 h) it was > 50 µM; in the data set with HCT116-p53 (setting [4]), > 50 µM; in the data set with U2OS (setting [5]), > 50 µM; with RAMOS (setting [6]), 13.2 µM; in the data set with K562 (Homo sapiens, K562, 72 h), > 50 µM. Further, the IC50 was 20.7 µM with Jurkat (setting [7]); > 50 µM with CCRF-CEM (setting [8]); > 50 µM in the data set with BJ (setting [9]); > 50 µM with MRC-5 (Homo sapiens, MRC5, 72 h). The IC50 at 72 h in data set [1] (A549, HCT116, HCT116-p53 and U2OS ITK-null cancer cell lines) is > 50 µM; in data set [1] (setting [10]) it was > 50 µM.
